According to ChEMBL document CHEMBL4190362, “Synthesis, biological evaluation and quantitative structure-active relationships of 1,3-thiazolidin-4-one derivatives. A promising chemical scaffold endowed with high antifungal potency and low cytotoxicity” (Eur J Med Chem, 2017):

Experiments:
Format in all cases: functional
[1] = system: Staphylococcus warneri; assay: Antibacterial activity against Staphylococcus warneri assessed as inhibition of microbial growth incubated for 18 to 22 hrs by broth microdilution method
In short: (§1)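 Broth microdilution in Mueller-Hinton II broth following NCCLS recommendations; compounds dissolved in DMSO.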

[2] = system: Staphylococcus aureus; assay: Antibacterial activity against Staphylococcus aureus assessed as inhibition of microbial growth incubated for 18 to 22 hrs by broth microdilution method; in short: as §1
[3] = system: Pichia kudriavzevii; assay: Antifungal activity against Candida krusei clinical isolates assessed as inhibition of microbial growth incubated for 24 hrs by broth microdilution method
In short: (§2)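 Twenty-two clinical Candida isolates (8 C. albicans, 4 C. glabrata, 3 C. tropicalis, 3 C. krusei, 2 C. parapsilosis, 2 C. sake) were identified by colony morphology and biochemistry and subcultured at 35 °C for purity. Compounds were dissolved in DMSO and tested by broth microdilution in Sabouraud dextrose broth per NCCLS/CLSI/EUCAST guidance. Values are geometric mean MIC per species (µg/mL).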

[4] = system: Enterobacter; assay: Antibacterial activity against Enterobacter spp. assessed as inhibition of microbial growth incubated for 18 to 22 hrs by broth microdilution method; in short: as §1
[5] = system: Enterococcus faecalis; assay: Antibacterial activity against Streptococcus faecalis assessed as inhibition of microbial growth incubated for 18 to 22 hrs by broth microdilution method; in short: as §1
[6] = system: Candida parapsilosis; assay: Antifungal activity against Candida parapsilosis clinical isolates assessed as inhibition of microbial growth incubated for 24 hrs by broth microdilution method; details: Lodderomyces parapsilosis; in short: as §2
[7] = system: Klebsiella oxytoca; assay: Antibacterial activity against Klebsiella oxytoca assessed as inhibition of microbial growth incubated for 18 to 22 hrs by broth microdilution method; in short: as §1
[8] = system: Proteus mirabilis; assay: Antibacterial activity against Proteus mirabilis assessed as inhibition of microbial growth incubated for 18 to 22 hrs by broth microdilution method; in short: as §1
[9] = system: Candida albicans; assay: Antifungal activity against Candida albicans clinical isolates assessed as inhibition of microbial growth incubated for 24 hrs by broth microdilution method; in short: as §2
[10] = system: Candida tropicalis; assay: Antifungal activity against Candida tropicalis clinical isolates assessed as inhibition of microbial growth incubated for 24 hrs by broth microdilution method; in short: as §2
[11] = system: Escherichia coli; assay: Antibacterial activity against Escherichia coli assessed as inhibition of microbial growth incubated for 18 to 22 hrs by broth microdilution method; in short: as §1
[12] = system: [Candida] sake; assay: Antifungal activity against Candida sake clinical isolates assessed as inhibition of microbial growth incubated for 24 hrs by broth microdilution method; details: Fermentozyma sake; in short: as §2
[13] = system: Nakaseomyces glabratus; assay: Antifungal activity against Candida glabrata clinical isolates assessed as inhibition of microbial growth incubated for 24 hrs by broth microdilution method; in short: as §2

C/C(=N/N=C1/SCC(=O)N1Cc1ccccc1)c1cccc2ccccc12
MIC [1]: ≥ 256 µg/mL | MIC [2]: ≥ 256 µg/mL | MIC [3]: 16 µg/mL | MIC [4]: ≥ 256 µg/mL | MIC [5]: ≥ 256 µg/mL | MIC [6]: 16 µg/mL | MIC [7]: ≥ 256 µg/mL | MIC [8]: ≥ 256 µg/mL | MIC [9]: 4 µg/mL | MIC [10]: 32 µg/mL | MIC [11]: ≥ 256 µg/mL | MIC [12]: 4 µg/mL | MIC [13]: 4 µg/mL

O=C1CS/C(=N/N=C\c2ccncc2)N1Cc1ccccc1
MIC [1]: ≥ 256 µg/mL | MIC [2]: ≥ 256 µg/mL | MIC [3]: 256 µg/mL | MIC [4]: ≥ 256 µg/mL | MIC [5]: ≥ 256 µg/mL | MIC [6]: 256 µg/mL | MIC [7]: ≥ 256 µg/mL | MIC [8]: ≥ 256 µg/mL | MIC [9]: 256 µg/mL | MIC [10]: 256 µg/mL | MIC [11]: ≥ 256 µg/mL | MIC [12]: 256 µg/mL | MIC [13]: 256 µg/mL

C/C(=N/N=C1/SCC(=O)N1Cc1ccccc1)c1ccccc1[N+](=O)[O-]
MIC [1]: ≥ 256 µg/mL | MIC [2]: ≥ 256 µg/mL | MIC [3]: 8 µg/mL | MIC [4]: ≥ 256 µg/mL | MIC [5]: ≥ 256 µg/mL | MIC [6]: 2 µg/mL | MIC [7]: ≥ 256 µg/mL | MIC [8]: ≥ 256 µg/mL | MIC [9]: 2 µg/mL | MIC [10]: 2 µg/mL | MIC [11]: ≥ 256 µg/mL | MIC [12]: 4 µg/mL | MIC [13]: 2 µg/mL

O=C1CS/C(=N/N=C\c2c[nH]c3ccccc23)N1Cc1ccccc1
MIC [1]: ≥ 256 µg/mL | MIC [2]: ≥ 256 µg/mL | MIC [3]: 2 µg/mL | MIC [4]: ≥ 256 µg/mL | MIC [5]: ≥ 256 µg/mL | MIC [6]: 16 µg/mL | MIC [7]: ≥ 256 µg/mL | MIC [8]: ≥ 256 µg/mL | MIC [9]: 256 µg/mL | MIC [10]: 256 µg/mL | MIC [11]: ≥ 256 µg/mL | MIC [12]: 16 µg/mL | MIC [13]: 16 µg/mL

O=C1CS/C(=N/N=C\c2ccc3c(c2)OCO3)N1Cc1ccccc1
MIC [1]: ≥ 256 µg/mL | MIC [2]: ≥ 256 µg/mL | MIC [3]: 8 µg/mL | MIC [4]: ≥ 256 µg/mL | MIC [5]: ≥ 256 µg/mL | MIC [6]: 8 µg/mL | MIC [7]: ≥ 256 µg/mL | MIC [8]: ≥ 256 µg/mL | MIC [9]: 8 µg/mL | MIC [10]: 8 µg/mL | MIC [11]: ≥ 256 µg/mL | MIC [12]: 8 µg/mL | MIC [13]: 8 µg/mL

O=C1CS/C(=N/N=C\c2cccc3ccccc23)N1Cc1ccccc1
MIC [1]: ≥ 256 µg/mL | MIC [2]: ≥ 256 µg/mL | MIC [3]: 16 µg/mL | MIC [4]: ≥ 256 µg/mL | MIC [5]: ≥ 256 µg/mL | MIC [6]: 16 µg/mL | MIC [7]: ≥ 256 µg/mL | MIC [8]: ≥ 256 µg/mL | MIC [9]: 8 µg/mL | MIC [10]: 16 µg/mL | MIC [11]: ≥ 256 µg/mL | MIC [12]: 16 µg/mL | MIC [13]: 8 µg/mL

C/C(=N/N=C1/SCC(=O)N1Cc1ccccc1)c1cccc([N+](=O)[O-])c1
MIC [1]: ≥ 256 µg/mL | MIC [2]: ≥ 256 µg/mL | MIC [3]: 4 µg/mL | MIC [4]: ≥ 256 µg/mL | MIC [5]: ≥ 256 µg/mL | MIC [6]: 16 µg/mL | MIC [7]: ≥ 256 µg/mL | MIC [8]: ≥ 256 µg/mL | MIC [9]: 4 µg/mL | MIC [10]: 8 µg/mL | MIC [11]: ≥ 256 µg/mL | MIC [12]: 8 µg/mL | MIC [13]: 2 µg/mL

C/C(=N/N=C1/SCC(=O)N1Cc1ccccc1)c1ccncc1
MIC [1]: ≥ 256 µg/mL | MIC [2]: ≥ 256 µg/mL | MIC [3]: 2 µg/mL | MIC [4]: ≥ 256 µg/mL | MIC [5]: ≥ 256 µg/mL | MIC [6]: 32 µg/mL | MIC [7]: ≥ 256 µg/mL | MIC [8]: ≥ 256 µg/mL | MIC [9]: 8 µg/mL | MIC [10]: 32 µg/mL | MIC [11]: ≥ 256 µg/mL | MIC [12]: 32 µg/mL | MIC [13]: 16 µg/mL

C/C(=N/N=C1/SCC(=O)N1Cc1ccccc1)c1c[nH]c2ccccc12
MIC [1]: ≥ 256 µg/mL | MIC [2]: ≥ 256 µg/mL | MIC [3]: 4 µg/mL | MIC [4]: ≥ 256 µg/mL | MIC [5]: ≥ 256 µg/mL | MIC [6]: 32 µg/mL | MIC [7]: ≥ 256 µg/mL | MIC [8]: ≥ 256 µg/mL | MIC [9]: 8 µg/mL | MIC [10]: 16 µg/mL | MIC [11]: ≥ 256 µg/mL | MIC [12]: 8 µg/mL | MIC [13]: 4 µg/mL

C/C(=N\N=C1\SCC(=O)N1Cc1ccccc1)c1cc2ccccc2o1
MIC [1]: ≥ 256 µg/mL | MIC [2]: ≥ 256 µg/mL | MIC [3]: 16 µg/mL | MIC [4]: ≥ 256 µg/mL | MIC [5]: ≥ 256 µg/mL | MIC [6]: 32 µg/mL | MIC [7]: ≥ 256 µg/mL | MIC [8]: ≥ 256 µg/mL | MIC [9]: 4 µg/mL | MIC [10]: 32 µg/mL | MIC [11]: ≥ 256 µg/mL | MIC [12]: 4 µg/mL | MIC [13]: 4 µg/mL

O=C1CS/C(=N/N=C\c2ccccn2)N1Cc1ccccc1
MIC [1]: ≥ 256 µg/mL | MIC [2]: ≥ 256 µg/mL | MIC [3]: 4 µg/mL | MIC [4]: ≥ 256 µg/mL | MIC [5]: ≥ 256 µg/mL | MIC [6]: 16 µg/mL | MIC [7]: ≥ 256 µg/mL | MIC [8]: ≥ 256 µg/mL | MIC [9]: 4 µg/mL | MIC [10]: 4 µg/mL | MIC [11]: ≥ 256 µg/mL | MIC [12]: 2 µg/mL | MIC [13]: 4 µg/mL

C/C(=N/N=C1/SCC(=O)N1Cc1ccccc1)c1ccc([N+](=O)[O-])cc1
MIC [1]: ≥ 256 µg/mL | MIC [2]: ≥ 256 µg/mL | MIC [3]: 4 µg/mL | MIC [4]: ≥ 256 µg/mL | MIC [5]: ≥ 256 µg/mL | MIC [6]: 4 µg/mL | MIC [7]: ≥ 256 µg/mL | MIC [8]: ≥ 256 µg/mL | MIC [9]: 8 µg/mL | MIC [10]: 8 µg/mL | MIC [11]: ≥ 256 µg/mL | MIC [12]: 8 µg/mL | MIC [13]: 4 µg/mL

C/C(=N/N=C1/SCC(=O)N1Cc1ccccc1)c1ccccc1
MIC [1]: ≥ 256 µg/mL | MIC [2]: ≥ 256 µg/mL | MIC [3]: 4 µg/mL | MIC [4]: ≥ 256 µg/mL | MIC [5]: ≥ 256 µg/mL | MIC [6]: 4 µg/mL | MIC [7]: ≥ 256 µg/mL | MIC [8]: ≥ 256 µg/mL | MIC [9]: 8 µg/mL | MIC [10]: 128 µg/mL | MIC [11]: ≥ 256 µg/mL | MIC [12]: 4 µg/mL | MIC [13]: 4 µg/mL

O=C1CS/C(=N/N=C\c2ccc([N+](=O)[O-])cc2)N1Cc1ccccc1
MIC [1]: ≥ 256 µg/mL | MIC [2]: ≥ 256 µg/mL | MIC [3]: 16 µg/mL | MIC [4]: ≥ 256 µg/mL | MIC [5]: ≥ 256 µg/mL | MIC [6]: 2 µg/mL | MIC [7]: ≥ 256 µg/mL | MIC [8]: ≥ 256 µg/mL | MIC [9]: 4 µg/mL | MIC [10]: 8 µg/mL | MIC [11]: ≥ 256 µg/mL | MIC [12]: 4 µg/mL | MIC [13]: 2 µg/mL

O=C1CS/C(=N/N=C\c2cccnc2)N1Cc1ccccc1
MIC [1]: ≥ 256 µg/mL | MIC [2]: ≥ 256 µg/mL | MIC [3]: 256 µg/mL | MIC [4]: ≥ 256 µg/mL | MIC [5]: ≥ 256 µg/mL | MIC [6]: 256 µg/mL | MIC [7]: ≥ 256 µg/mL | MIC [8]: ≥ 256 µg/mL | MIC [9]: 256 µg/mL | MIC [10]: 256 µg/mL | MIC [11]: ≥ 256 µg/mL | MIC [12]: 256 µg/mL | MIC [13]: 256 µg/mL

C/C(=N/N=C1/SCC(=O)N1Cc1ccccc1)c1ccccn1
MIC [1]: ≥ 256 µg/mL | MIC [2]: ≥ 256 µg/mL | MIC [3]: 256 µg/mL | MIC [4]: ≥ 256 µg/mL | MIC [5]: ≥ 256 µg/mL | MIC [6]: 256 µg/mL | MIC [7]: ≥ 256 µg/mL | MIC [8]: ≥ 256 µg/mL | MIC [9]: 256 µg/mL | MIC [10]: 28 µg/mL | MIC [11]: ≥ 256 µg/mL | MIC [12]: 256 µg/mL | MIC [13]: 16 µg/mL
